Compounds with a hit are over-represented: about 4.9% of the library has one in this group of screens.
STAT1 activator – STAT1 signaling activators, primary screen, cell-based, HTS, luciferase reporter; activation (% of control), % at 5.5 µM; NIH 3T3 STAT1-luciferase reporter, IFN-gamma, luminescence; 100% = IFN-gamma alone, no compound; hit rate 2.6% among 200,000;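 active = activation above the screen-wide mean activation plus 3 SD, cut at about 130% in these data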;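 note: raw ratio to IFN-gamma control signal so 100% means no change and 0% no light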
NF-kB expr up – activators of NF-kB expression in neurons, primary screen, cell-based, HTS; hit rate 1.6% among 190,000; human neuronal cells, NF-kB reporter expression; hits give high values; AID 1239, 2008; fold change at 12.5 µM; in the data active = fold change above about 3.3
STAT3 inh – IL-6 driven STAT3 reporter inhibitors, primary screen, U3A cells, luciferase, luminescence, MLSCN library. IL-6 STAT3-luciferase reporter; host cell line lacks STAT1. inhibition, % at 5.5 µM. hit rate 0.89% among 190,000;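 active = inhibition above the mean inhibition across all screened compounds plus 3 SD, cut at about 44% in these data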;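 note: 0% = DMSO only wells and 100% = 100 µM nifuroxazide control wells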
APP 5'UTR act – activators of APP 5'UTR luciferase reporter, primary screen, SH-SY5Y cells. SH-SY5Y APP 5'UTR luciferase reporter, luminescence; zero percent = DMSO vehicle wells. activation, % at 2 µM. AID 1276, 2008. hit rate 1% among 190,000;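 active = activation above a set limit, based on mean plus 3 SD of controls, cut at about 140% in these data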
STAT1 blocker – STAT1 signaling inhibitors, primary screen, cell-based, HTS, luciferase reporter; NIH 3T3 STAT1-luciferase reporter, IFN-gamma, luminescence; inhibition, % at 5.5 µM; hit rate 0.35% among 200,000;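 active = inhibition above a set limit, the mean inhibition across all tested compounds plus 3 SD, cut at about 34% in these data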;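 note: 0% = IFN-gamma with DMSO and 100% = IFN-gamma with 300 µM nifuroxazide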
STAT3 activator – IL-6 driven STAT3 reporter potentiators, primary screen, U3A cells, luciferase, luminescence, MLSCN library; activation (% of control), % at 5.6 µM; hit rate 0.91% among 190,000; IL-6 STAT3-luciferase reporter; 100% = signal with IL-6 EC80 alone;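 active = activation above the screen-wide mean of compound activation plus 3 SD, cut at about 130% in these data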;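 note: 0% = background luminescence of wells with medium and substrate only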
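System – human U3A cells carrying STAT3-luciferase construct · Probe or stimulus – Interleukin-6, 33 ng/mL · Schedule – compound 1 h, then IL-6 6 h at 37 °C · Signal – luminescence from STAT3-driven luciferase reporter · Evaluation – percent of IL-6-only median luminescence · Benchmarks – IL-6-only high control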
STAT1 activ conf – STAT1 signaling activators, confirmation, cell-based, HTS, luciferase reporter; activation (% of control), % at 5.7 µM; NIH 3T3 STAT1-luciferase reporter, IFN-gamma potentiation, luminescence; 100% = IFN-gamma EC80 alone, no compound; shares compounds with STAT1 activator; hit rate 97% among 1,200;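 active = activation above a set limit carried over from the earlier primary STAT1 screen, cut at about 140% in these data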;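 note: simple ratio to median IFN-gamma plus DMSO wells so 0% means no light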
NFkB act – NF-kB reporter activators, TNF-alpha stimulated, counter-screen for STAT1 activator project, cell-based, HEK293T, luciferase luminescence; shares compounds with STAT1 activator; hit rate 43% among 1,200; activation (% of control), % at 5.7 µM; 100% = TNF-alpha with vehicle only; AID 1306, 2008;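 active = activation above the mean of solvent-only control wells plus 3 SD, set per campaign, cut at about 130% in these data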;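 note: TNF-alpha given at a submaximal dose yielding about 80% of full reporter signal; values are well signal over median control so 100% means no change and 0% no light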
STAT3 act 2 – STAT3 reporter activation by STAT1 hits, confirmation, counter-screen for STAT1 activator project, U3A cells, luciferase, luminescence; IL-6; cells lack STAT1; 100 = IL-6 alone, no compound effect; shares compounds with STAT1 activator; activation (% of control), % at 5.7 µM; hit rate 46% among 1,200; AID 1316, 2008;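 active = activation above the solvent-only control well mean plus 3 SD, set per plate batch, cut at about 110% in these data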;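 note: 0% = no luminescence and 100% = median IL-6 plus DMSO wells; higher means more STAT3 reporter activation so hits are non-selective activators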
* = called active by the depositor; · = no result given.

SMILES | STAT1 activator | NF-kB expr up | STAT3 inh | APP 5'UTR act | STAT1 blocker | STAT3 activator | STAT1 activ conf | NFkB act | STAT3 act 2
Clc1cnc(N/N=C/c2ccco2)c(Cl)c1 | 159* | 4.2* | 15 | 155* | -66 | 86 | 151* | 111 | 92
c1ccc(-c2cn3nc(-c4ccccc4)cnc3n2)cc1 | 155* | 4.1* | 9 | 172* | -60 | 91 | 212* | 124 | 105
Cc1sc2nc(COC(=O)c3cccc(S(=O)(=O)N(C)c4ccccc4)c3)[nH]c(=O)c2c1C | 89 | 0.96 | 9 | 11 | 11 | 98 | · | · | ·
O=C(NC(Nc1nc2ccc([N+](=O)[O-])cc2s1)(C(F)(F)F)C(F)(F)F)c1cccnc1 | 59 | 0.48 | 71* | -1 | 46* | 42 | · | · | ·
Cc1nc(-c2ccc(NC(=O)c3ccccc3Br)cc2)cs1 | 151* | 4.8* | 4 | 79 | -57 | 96 | 174* | 129 | 102
Cc1ccc(-c2nc3sc4c(c3c(=O)n2N)CCCC4)cc1 | 178* | 5.1* | 8 | 143* | -90 | 93 | 224* | 143* | 105
COc1ccc(-c2cc(-c3ccc(OC)cc3)[nH]n2)cc1 | 151* | 1.4 | 15 | 53 | -56 | 89 | 162* | 123 | 94
CCOC(=O)c1c(C)nc2c3ccccc3ccn12 | 153* | 5* | -12 | 160* | -57 | 114 | 202* | 131 | 120*
CC(=O)Nc1ccc(/C=N/NC(=S)NC(C)C)cc1 | 103 | 1.1 | 11 | 13 | -3 | 97 | · | · | ·
Oc1c(Cl)cc(Cl)cc1/C=C/c1ccc2cccc(O)c2n1 | 99 | 1.3 | -12 | 4 | -2 | 114 | · | · | ·
COc1ccccc1-c1nc(-c2ccc(C)nc2OC)no1 | 157* | 2.5 | 10 | 46 | -62 | 94 | 165* | 126 | 103
O=C1c2ccccc2NC(c2cnc3ccccc3n2)N1O (stereo not drawn) | 159* | 6.9* | 40 | 74 | -65 | 66 | 209* | 114 | 90
COc1cc(Cl)cc(/C=N/NC(N)=O)c1O | 104 | 1.2 | 12 | -9 | -6 | 98 | · | · | ·
CCC(N=c1cc(-c2ccc(OC)cc2)oc2ccc(C)cc12)C(=O)O (stereo not drawn) | 164* | 3.1 | 4 | 147* | -72 | 100 | 137* | 120 | 99
Cc1ccc(NC(=S)NNC(=O)CSc2nc3ccccc3c(=O)n2-c2ccc(C)cc2)cc1 | 109 | 0.63 | 5 | 13 | -10 | 99 | · | · | ·
COc1ccccc1/C=C/C(=O)Nc1ccc2c(c1)CCC2 | 161* | 7.8* | -12 | 176* | -66 | 108 | 197* | 147* | 112*
N#CC(Cc1ccccc1OC(F)F)c1nc2ccccc2[nH]1 (stereo not drawn) | 105 | 1.5 | 0 | -7 | -6 | 101 | · | · | ·
Cc1ccc2oc(-c3cccc(NC(=O)Cn4cnc5c(=O)n(C)c(=O)n(C)c54)c3)nc2c1 | 113 | 2.6 | 4 | 94 | -15 | 97 | · | · | ·
O=C1c2ccccc2S(=O)(=O)N1CC1CC(c2ccccc2Cl)=NO1 (stereo not drawn) | 161* | 4.9* | -4 | 47 | -67 | 107 | 198* | 129 | 126*
CC(=O)c1coc2c1cc(O)c1ccccc12 | 106 | 1.3 | 16 | 30 | -7 | 85 | · | · | ·
COc1cccc(OCC(=O)O/N=C(\N)c2ccc(OC)c(OC)c2)c1 | 99 | 1 | -3 | 17 | 1 | 104 | · | · | ·
CCOC(=O)c1ccc(NC(=O)COc2ccc(CNC3CCCCC3)cc2OC)cc1 | 107 | 1 | -3 | 40 | -10 | 111 | · | · | ·
CC(C)CSc1nnc2c(n1)[nH]c1ccccc12 | 153* | 4.8* | 40 | 130 | -57 | 65 | 249* | 113 | 89
O=C(O)/C=C\C(=O)NCc1cccnc1 | 96 | 1.2 | 6 | 36 | 3 | 99 | · | · | ·
CCOC(=O)/C(C#N)=C\C=C1C=CN(C)C=C1 | 154* | 3.1 | -2 | 74 | -59 | 105 | 162* | 123 | 115*
SMILES | STAT1 activator | NF-kB expr up | STAT3 inh | APP 5'UTR act | STAT1 blocker | STAT3 activator | STAT1 activ conf | NFkB act | STAT3 act 2
C=CCOc1c(CNc2cccc(C(=O)O)c2)cccc1OCC | 112 | 1.6 | 10 | 11 | -13 | 101 | · | · | ·
O=C(Nc1ccc(N2CCN(C(=O)c3ccccc3)CC2)cc1)c1ccc([N+](=O)[O-])o1 | 173* | 0.22 | 1 | -94 | -83 | 103 | 92 | 105 | 93
O=c1[nH]c(CN2CCc3ccccc3C2)nc2ccccc12 | 91 | 1.1 | -7 | -7 | 10 | 106 | · | · | ·
CN(C)c1nc(N)nc(CSc2nc3cc(Cl)ccc3o2)n1 | 152* | 2 | 9 | 11 | -57 | 95 | 142* | 122 | 90
O=C(/C=C/c1ccc(S(=O)(=O)N2CCOCC2)cc1)NCCCn1ccnc1 | 102 | 1.1 | 1 | 3 | -4 | 103 | · | · | ·
O=C(Nc1ccc(SC(F)F)cc1)c1ccccc1F | 161* | 1.3 | 0 | 126 | -65 | 100 | 182* | 142* | 102
CCOc1ccc(C(=O)Nc2ccc(Cl)cn2)cc1Cl | 158* | 4.9* | 17 | 153* | -63 | 87 | 188* | 137* | 99
C/C(=N\NC(=O)c1nn(C)c(C)c1Br)c1ccc(NC(=O)c2ccccc2F)cc1 | 156* | 1.3 | 26 | 112 | -62 | 80 | 123 | 118 | 89
CCn1c(C)cc(/C=C2/SC(=S)N(CC(=O)O)C2=O)c1C | 76 | 1.1 | 25 | -4 | 23 | 83 | · | · | ·
O=c1[nH]c(=O)c2nc3c4ccccc4c4ccccc4c3nc2[nH]1 | 152* | 0.97 | 13 | 27 | -57 | 93 | 140* | 118 | 100
COC(=O)COc1ccc(-n2cnnn2)cc1 | 102 | 1.5 | 0 | 4 | -5 | 107 | · | · | ·

Screens deposited in PubChem by several laboratories.
